pEC50: −log10 of the molar value.
Experiments:
[1] = tested on: Human immunodeficiency virus 1; experiment: Antiviral activity against wild type HIV1 NL4-3 in MT4 cells after 5 days by MTT method; assay type: functional, organism-based; details: Human immunodeficiency virus 1, NL4-3, MT4, 120 h
How it was run: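 MT-4 lymphoid cells, infected with HIV-1 or mock-infected (for cytotoxicity), held with a range of drug concentrations; viable cells scored at day 5 post-infection by tetrazolium (MTT) colorimetry.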

[2] = tested on: Human immunodeficiency virus 1; experiment: Antiviral activity against HIV1 with reverse transcriptase Y181C mutation in MT4 cells after 5 days by MTT method; assay type: functional, organism-based; details: Human immunodeficiency virus 1, MT4, 120 h
[3] = tested on: Human immunodeficiency virus 1; experiment: Antiviral activity against HIV1 with reverse transcriptase Y188L mutation in MT4 cells after 5 days by MTT method; assay type: functional, organism-based; details: Human immunodeficiency virus 1, MT4, 120 h
How it was run: (§1)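 MT-4 cells from the NIH AIDS Reagent Program were infected with mutant HIV-1 (K103N or Y188L, from the MRC Centralised Facility) in the presence of graded drug concentrations. Mock-infected cells were used for cytotoxicity. Viable cells were counted by MTT colorimetry at day 5 post-infection.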

[4] = tested on: Human immunodeficiency virus 1 [K103N]; experiment: Antiviral activity against HIV1 reverse transcriptase K103N mutant
[5] = tested on: Human immunodeficiency virus type 1 reverse transcriptase (Human immunodeficiency virus 1), Q72547 [Y181I]; experiment: Antiviral activity against HIV1 reverse transcriptase Y181I mutant
[6] = tested on: Human immunodeficiency virus 1; experiment: Antiviral activity against HIV1 with reverse transcriptase K103N mutation in MT4 cells after 5 days by MTT method; assay type: functional, organism-based; details: Human immunodeficiency virus 1, MT4, 120 h; how it was run: as §1
[7] = target: Human immunodeficiency virus type 1 reverse transcriptase (Human immunodeficiency virus 1) (UniProt Q72547); experiment: Antiviral activity against wild type HIV1 reverse transcriptase

| SMILES | pEC50 [1] | pEC50 [2] | pEC50 [3] | ID50 [4] [µM] | ID50 [5] [µM] | pEC50 [6] | ID50 [7] [µM] |
| --- | --- | --- | --- | --- | --- | --- | --- |
| COc1ccc(CCSc2nc(C(C)c3c(Cl)cccc3Cl)c(C)c(=O)[nH]2)cc1 (stereo not drawn) | 9.70 | 5.42 | 5.09 | > 20 | > 20 | 5.18 | 0.593 |
| CCc1c(Cc2c(F)cccc2F)nc(SCc2ccc(OC)cc2)[nH]c1=O | 7.92 | 5.84 | < 4.21 | > 20 | > 20 | 4.99 | 0.03 |
| Cc1c(Cc2ccc(C#N)cc2)nc(SCC(=O)c2ccccc2)[nH]c1=O | < 4.17 | < 4.17 | < 4.17 | > 20 | > 20 | < 4.17 | > 20 |
| Cc1c(Cc2c(F)cccc2F)nc(SC/C=C/c2ccc([N+](=O)[O-])cc2)[nH]c1=O | 6.59 | < 4.93 | < 4.93 | > 20 | > 20 | < 4.93 | 11.9 |
| CCc1c(C(C)c2c(F)cccc2F)nc(SC/C=C/c2ccc(OC)cc2)[nH]c1=O (stereo not drawn) | 9.70 | 6.15 | 6.20 | 0.4 | > 20 | 5.99 | 0.016 |
| Cc1c(Cc2c(F)cccc2F)nc(SCC(=O)c2ccc([N+](=O)[O-])cc2)[nH]c1=O | 6.43 | 5.38 | < 4.24 | > 20 | > 20 | < 4.24 | 0.95 |
| CCc1c(Cc2c(Cl)cccc2Cl)nc(SCc2ccc(OC)cc2)[nH]c1=O | 8.66 | 6.08 | < 4.24 | 7.6 | > 20 | 5.16 | 0.032 |
| Cc1c(C(C)c2c(Cl)cccc2Cl)nc(SC/C=C/c2ccc([N+](=O)[O-])cc2)[nH]c1=O (stereo not drawn) | 6.32 | < 4.39 | < 4.39 | > 20 | > 20 | < 4.39 | 0.102 |
| CCc1c(Cc2c(Cl)cccc2Cl)nc(SC/C=C/c2ccc([N+](=O)[O-])cc2)[nH]c1=O | 6.21 | 5.38 | < 4.49 | > 20 | > 20 | < 4.49 | 2.5 |
| COc1ccc(COCCSc2nc(C(C)c3c(F)cccc3F)c(C)c(=O)[nH]2)cc1 (stereo not drawn) | 8.96 | 6.19 | 6.49 | 9.94 | > 20 | 6.04 | 0.0082 |
| Cc1c(Cc2c(Cl)cccc2Cl)nc(SC/C=C/c2ccc(N(C)C)cc2)[nH]c1=O | < 4.26 | < 4.26 | < 4.26 | > 20 | > 20 | < 4.26 | 0.778 |
| Cc1c(C(C)c2c(F)cccc2F)nc(SC/C=C/c2ccc(C#N)cc2)[nH]c1=O (stereo not drawn) | 6.85 | < 4.23 | < 4.23 | > 20 | > 20 | < 4.23 | 0.161 |
| CCc1c(C(C)c2c(F)cccc2F)nc(SCCOCc2ccc(OC)cc2)[nH]c1=O (stereo not drawn) | 5.41 | < 4.26 | < 4.26 | > 20 | 0.27 | < 4.26 | 0.741 |
| CCc1c(Cc2c(F)cccc2F)nc(SCc2ccc([N+](=O)[O-])cc2)[nH]c1=O | 7.13 | 5.67 | < 4.22 | > 20 | > 20 | 4.97 | 0.07 |
| CCc1c(C(C)c2c(F)cccc2F)nc(SC/C=C/c2ccc(C#N)cc2)[nH]c1=O (stereo not drawn) | 6.23 | < 4.56 | < 4.56 | > 20 | > 20 | < 4.56 | 0.048 |
| Cc1c(Cc2c(Cl)cccc2Cl)nc(S/C=C/c2ccc(F)cc2)[nH]c1=O | < 4.23 | < 4.23 | < 4.23 | > 20 | > 20 | 4.93 | > 20 |
| COc1ccc(CSc2nc(C(C)c3c(Cl)cccc3Cl)c(C)c(=O)[nH]2)cc1 (stereo not drawn) | 8.96 | 5.76 | – | > 20 | > 20 | 5.17 | 0.77 |
| COc1ccc(CSc2nc(Cc3ccc(C#N)cc3)c(C)c(=O)[nH]2)cc1 | 4.69 | < 4.18 | < 4.18 | > 20 | > 20 | < 4.18 | > 20 |
| COc1ccc(/C=C/CSc2nc(C(C)c3c(F)cccc3F)c(C)c(=O)[nH]2)cc1 (stereo not drawn) | 9.70 | 6.89 | 7.15 | 3.7 | > 20 | 6.59 | 0.292 |
| CCOc1ccc(CSc2nc(Cc3c(F)cccc3F)c(C)c(=O)[nH]2)cc1 | 6.43 | 5.92 | < 4.21 | > 20 | > 20 | < 4.21 | 0.8 |
| COc1ccc(COCCSc2nc(Cc3c(Cl)cccc3Cl)c(C)c(=O)[nH]2)cc1 | 7.68 | 5.52 | 5.76 | 56 | > 20 | 5.46 | 0.063 |
| Cc1c(C(C)c2c(F)cccc2F)nc(SCc2ccc([N+](=O)[O-])cc2)[nH]c1=O (stereo not drawn) | 8.48 | 6.36 | 6.66 | 0.6 | > 20 | 6.18 | 0.03 |
| Cc1c(C(C)c2c(Cl)cccc2Cl)nc(SCc2ccc([N+](=O)[O-])cc2)[nH]c1=O (stereo not drawn) | 7.72 | 5.15 | 5.00 | > 20 | > 20 | 5.21 | 0.408 |
| COc1ccc(CCCSc2nc(C(C)c3c(Cl)cccc3Cl)c(C)c(=O)[nH]2)cc1 (stereo not drawn) | 9.70 | 6.62 | 6.55 | > 20 | > 20 | 6.09 | 9.76 |
| CC(=O)Oc1ccc(CSc2nc(Cc3c(Cl)cccc3Cl)c(C)c(=O)[nH]2)cc1 | 6.90 | 5.06 | < 4.25 | > 20 | > 20 | < 4.25 | 0.085 |
| Cc1c(Cc2c(F)cccc2F)nc(SCC(=O)c2ccc(Cl)cc2)[nH]c1=O | 5.42 | 5.43 | < 4.23 | > 20 | > 20 | < 4.23 | 7.5 |
| Cc1c(C(C)c2c(Cl)cccc2Cl)nc(SCc2ccc(C#N)cc2)[nH]c1=O (stereo not drawn) | 6.80 | – | – | > 20 | > 20 | 4.93 | 0.02 |
| CCc1c(Cc2c(Cl)cccc2Cl)nc(SC/C=C/c2ccc(C#N)cc2)[nH]c1=O | 5.76 | – | < 4.26 | > 20 | > 20 | < 4.26 | 0.188 |
| COc1ccc(C#CCSc2nc(Cc3c(Cl)cccc3Cl)c(C)c(=O)[nH]2)cc1 | 5.61 | – | < 4.25 | > 20 | > 20 | < 4.25 | 0.01 |

Source: ChEMBL document CHEMBL1138362, “Dihydro-alkylthio-benzyl-oxopyrimidines as inhibitors of reverse transcriptase: synthesis and rationalization of the biological data on both wild-type enzyme and relevant clinical mutants” (J Med Chem, 2007)
